Measurements taken from PubChem BioAssay AID588732 (Vanderbilt Specialized Chemistry Center, 2011).
Active and inactive are the calls of the source.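 How the source made its calls: active means compound shifting glutamate potency twofold either way, or pushing peak response under 75% or over a set limit; inactive means the rest.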

Target: Metabotropic glutamate receptor 8 (Rattus norvegicus) (UniProt P70579)
Assay: rat mGlu8 allosteric modulation, glutamate curve shift, profiling panel, selectivity assay for mGlu5 PAM project, thallium flux, HEK/GIRK cells (AID 588732)
Conditions: glutamate CRC shift, at 10 µM; for Emax: measured here: glutamate max response with compound
In short: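 Test system – rat mGlu8 receptor expressed in HEK/GIRK cells · Reagent – glutamate agonist concentration-response curve · Technique – FluoZin2 thallium-flux slope · Evaluation – glutamate EC50 fold shift and %Emax, four-parameter logistic fit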

Chain of Metabotropic glutamate receptor 8 (Rattus norvegicus) (P70579 whole entry, looked up): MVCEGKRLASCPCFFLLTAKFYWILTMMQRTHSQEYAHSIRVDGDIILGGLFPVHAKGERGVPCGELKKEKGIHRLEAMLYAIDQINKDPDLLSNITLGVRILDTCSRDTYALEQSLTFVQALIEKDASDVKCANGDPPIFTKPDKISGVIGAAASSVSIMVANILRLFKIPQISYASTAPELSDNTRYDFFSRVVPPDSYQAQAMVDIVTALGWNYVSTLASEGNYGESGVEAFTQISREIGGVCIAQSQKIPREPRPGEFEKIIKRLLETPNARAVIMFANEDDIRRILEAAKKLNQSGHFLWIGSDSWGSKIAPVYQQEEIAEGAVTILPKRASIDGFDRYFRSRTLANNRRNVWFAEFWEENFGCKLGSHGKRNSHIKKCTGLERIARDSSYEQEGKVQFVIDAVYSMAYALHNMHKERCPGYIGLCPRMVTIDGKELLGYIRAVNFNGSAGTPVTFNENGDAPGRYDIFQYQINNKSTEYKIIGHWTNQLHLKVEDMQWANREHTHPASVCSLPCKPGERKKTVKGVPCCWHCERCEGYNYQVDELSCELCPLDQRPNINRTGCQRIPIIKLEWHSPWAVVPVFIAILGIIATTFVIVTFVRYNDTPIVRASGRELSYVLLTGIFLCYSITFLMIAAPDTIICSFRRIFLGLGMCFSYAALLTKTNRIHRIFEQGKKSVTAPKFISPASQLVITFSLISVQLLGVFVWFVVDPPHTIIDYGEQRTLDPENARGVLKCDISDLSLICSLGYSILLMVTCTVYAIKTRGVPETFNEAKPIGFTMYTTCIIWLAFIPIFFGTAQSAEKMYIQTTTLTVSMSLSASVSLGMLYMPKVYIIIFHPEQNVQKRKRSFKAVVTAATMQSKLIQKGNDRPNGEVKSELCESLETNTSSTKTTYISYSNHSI

Row | fold shift | Emax [%] | SMILES
1 | 1.1 (inactive) | 92 | CC1(NC(=O)c2ccc(C#Cc3cccc(F)c3)cn2)COC1
2 | 1.36 (inactive) | 89 | C[C@@H](NC(=O)c1ccc(C#Cc2cccc(F)c2)cn1)C(C)(C)O
